How the values were obtained:
NRK = assay: cells; settings: Rattus norvegicus, 48 h
[1] = biological target: cGMP-dependent protein kinase 2 (Homo sapiens) (UniProt Q13237); assay: Inhibition of biotinylated ligand binding to wild-type human partial length PRKG2 (S422 to F762 residues) expressed in mammalian expression system at 50 nM measured after 1 hr by kinomescan assay relative to control
Method in brief: (§1)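 Competition binding: kinase was bound to streptavidin beads carrying a biotinylated ligand, with test compound at 50 nM, in 20% SeaBlock, 0.17x PBS, 0.05% Tween 20 and 6 mM DTT for 1 h at rt with shaking. After washing, kinase was eluted with 0.5 μM free ligand and quantified by qPCR. Result is POC relative to the DMSO (100%) and control-compound (0%) references.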

[2] = biological target: cGMP-dependent protein kinase 1 (Homo sapiens) (UniProt Q13976); assay: Inhibition of biotinylated ligand binding to wild-type human partial length PRKG1 (L339 to F686 residues) expressed in bacterial expression system at 50 nM measured after 1 hr by kinomescan assay relative to control
Sequence of cGMP-dependent protein kinase 1 (Homo sapiens) (Q13976 whole entry, the tested form may be a part): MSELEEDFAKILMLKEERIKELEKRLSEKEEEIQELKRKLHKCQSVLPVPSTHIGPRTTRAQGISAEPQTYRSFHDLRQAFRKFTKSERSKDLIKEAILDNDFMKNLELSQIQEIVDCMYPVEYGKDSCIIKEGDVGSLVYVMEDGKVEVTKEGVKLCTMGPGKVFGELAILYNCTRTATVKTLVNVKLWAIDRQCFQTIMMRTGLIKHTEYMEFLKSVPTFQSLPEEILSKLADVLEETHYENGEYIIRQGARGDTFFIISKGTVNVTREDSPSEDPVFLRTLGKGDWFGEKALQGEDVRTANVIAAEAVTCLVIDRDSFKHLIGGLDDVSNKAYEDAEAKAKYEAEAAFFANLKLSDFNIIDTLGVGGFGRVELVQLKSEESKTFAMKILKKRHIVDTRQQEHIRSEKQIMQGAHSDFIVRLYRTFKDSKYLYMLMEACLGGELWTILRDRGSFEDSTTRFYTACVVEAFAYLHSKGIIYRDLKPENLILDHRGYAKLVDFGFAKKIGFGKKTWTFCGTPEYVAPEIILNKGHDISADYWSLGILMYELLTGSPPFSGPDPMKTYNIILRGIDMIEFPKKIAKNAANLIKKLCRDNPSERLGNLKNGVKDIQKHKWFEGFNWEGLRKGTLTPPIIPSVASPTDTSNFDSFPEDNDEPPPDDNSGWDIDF
Method in brief: (§2)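 Kinase-tagged T7 phage was grown in an E. coli BL21-derived host at 32 °C until lysis, and the lysate was clarified. Kinase was bound to streptavidin beads carrying a biotinylated ligand, with test compound at 50 nM (final DMSO), in binding buffer for 1 h at rt. Bound kinase was eluted and quantified by qPCR. Result is POC relative to the DMSO (100%) and control-compound (0%) references.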

[3] = biological target: Mitogen-activated protein kinase kinase kinase 2 (Homo sapiens) (UniProt Q9Y2U5); assay: Inhibition of biotinylated ligand binding to wild-type human partial length MAP3K2 (S315 to H619 residues) expressed in mammalian expression system at 50 nM measured after 1 hr by kinomescan assay relative to control
Method in brief: as §1

[4] = biological target: Dual specificity protein kinase CLK4 (Homo sapiens) (UniProt Q9HAZ1); assay: Inhibition of biotinylated ligand binding to wild-type human partial length CLK4 (R135 to K481 residues) expressed in bacterial expression system at 50 nM measured after 1 hr by kinomescan assay relative to control
Method in brief: as §2

[5] = biological target: cAMP-dependent protein kinase catalytic subunit alpha (Homo sapiens) (UniProt P17612); assay: Inhibition of biotinylated ligand binding to wild-type human partial length PKAC-alpha (G10 to F351 residues) expressed in bacterial expression system at 50 nM measured after 1 hr by kinomescan assay relative to control
[6] = biological target: Cyclin-dependent kinase 8 (Homo sapiens, UniProt P49336); assay: Inhibition of biotinylated ligand binding to wild-type human partial length CDK8 (M1 to T360 residues) expressed in Escherichia coli BL21 at 50 nM measured after 1 hr by kinomescan assay relative to control
Sequence of Cyclin-dependent kinase 8 (P49336 whole entry, the tested form may be a part): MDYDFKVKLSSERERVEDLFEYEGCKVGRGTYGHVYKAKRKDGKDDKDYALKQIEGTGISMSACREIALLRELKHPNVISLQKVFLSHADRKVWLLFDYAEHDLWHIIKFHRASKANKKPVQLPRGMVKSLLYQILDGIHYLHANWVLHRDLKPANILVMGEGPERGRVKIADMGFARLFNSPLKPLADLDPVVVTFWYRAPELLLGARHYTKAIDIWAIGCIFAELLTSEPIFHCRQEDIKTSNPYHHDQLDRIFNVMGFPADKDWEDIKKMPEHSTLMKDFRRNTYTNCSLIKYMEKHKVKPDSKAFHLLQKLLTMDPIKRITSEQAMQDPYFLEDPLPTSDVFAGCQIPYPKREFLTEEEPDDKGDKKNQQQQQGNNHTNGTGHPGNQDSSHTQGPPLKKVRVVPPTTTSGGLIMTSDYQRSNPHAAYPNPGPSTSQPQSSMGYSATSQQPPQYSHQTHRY
Method in brief: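 T7 phage-tagged kinase lysates from E. coli BL21 were mixed with streptavidin beads carrying biotinylated ligand and 50 nM compound. Incubated 1 h at room temperature with shaking, washed, then eluted 30 min with 0.5 μM non-biotinylated ligand. Kinase was quantified by qPCR. POC = (test − positive)/(DMSO − positive) ×100, with a control compound as positive.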

[7] = biological target: Serine/threonine-protein kinase LATS1 (Homo sapiens) (UniProt O95835); assay: Inhibition of biotinylated ligand binding to wild-type human partial length LATS1 (Q678 to V1130 residues) expressed in bacterial expression system at 50 nM measured after 1 hr by kinomescan assay relative to control
Method in brief: as §2

H9c2 = assay: cells; settings: Rattus norvegicus, H9c2, 48 h
[8] = test system: Hepatocyte growth factor receptor (Homo sapiens), P08581 [Y1235D]; assay: Inhibition of biotinylated ligand binding to human partial length MET Y1235D mutant (D1010 to S1367 residues) expressed in bacterial expression system at 50 nM measured after 1 hr by kinomescan assay relative to control
Sequence of Hepatocyte growth factor receptor (Homo sapiens), P08581 [Y1235D] (P08581 whole entry Y1235D, the tested form may be a part): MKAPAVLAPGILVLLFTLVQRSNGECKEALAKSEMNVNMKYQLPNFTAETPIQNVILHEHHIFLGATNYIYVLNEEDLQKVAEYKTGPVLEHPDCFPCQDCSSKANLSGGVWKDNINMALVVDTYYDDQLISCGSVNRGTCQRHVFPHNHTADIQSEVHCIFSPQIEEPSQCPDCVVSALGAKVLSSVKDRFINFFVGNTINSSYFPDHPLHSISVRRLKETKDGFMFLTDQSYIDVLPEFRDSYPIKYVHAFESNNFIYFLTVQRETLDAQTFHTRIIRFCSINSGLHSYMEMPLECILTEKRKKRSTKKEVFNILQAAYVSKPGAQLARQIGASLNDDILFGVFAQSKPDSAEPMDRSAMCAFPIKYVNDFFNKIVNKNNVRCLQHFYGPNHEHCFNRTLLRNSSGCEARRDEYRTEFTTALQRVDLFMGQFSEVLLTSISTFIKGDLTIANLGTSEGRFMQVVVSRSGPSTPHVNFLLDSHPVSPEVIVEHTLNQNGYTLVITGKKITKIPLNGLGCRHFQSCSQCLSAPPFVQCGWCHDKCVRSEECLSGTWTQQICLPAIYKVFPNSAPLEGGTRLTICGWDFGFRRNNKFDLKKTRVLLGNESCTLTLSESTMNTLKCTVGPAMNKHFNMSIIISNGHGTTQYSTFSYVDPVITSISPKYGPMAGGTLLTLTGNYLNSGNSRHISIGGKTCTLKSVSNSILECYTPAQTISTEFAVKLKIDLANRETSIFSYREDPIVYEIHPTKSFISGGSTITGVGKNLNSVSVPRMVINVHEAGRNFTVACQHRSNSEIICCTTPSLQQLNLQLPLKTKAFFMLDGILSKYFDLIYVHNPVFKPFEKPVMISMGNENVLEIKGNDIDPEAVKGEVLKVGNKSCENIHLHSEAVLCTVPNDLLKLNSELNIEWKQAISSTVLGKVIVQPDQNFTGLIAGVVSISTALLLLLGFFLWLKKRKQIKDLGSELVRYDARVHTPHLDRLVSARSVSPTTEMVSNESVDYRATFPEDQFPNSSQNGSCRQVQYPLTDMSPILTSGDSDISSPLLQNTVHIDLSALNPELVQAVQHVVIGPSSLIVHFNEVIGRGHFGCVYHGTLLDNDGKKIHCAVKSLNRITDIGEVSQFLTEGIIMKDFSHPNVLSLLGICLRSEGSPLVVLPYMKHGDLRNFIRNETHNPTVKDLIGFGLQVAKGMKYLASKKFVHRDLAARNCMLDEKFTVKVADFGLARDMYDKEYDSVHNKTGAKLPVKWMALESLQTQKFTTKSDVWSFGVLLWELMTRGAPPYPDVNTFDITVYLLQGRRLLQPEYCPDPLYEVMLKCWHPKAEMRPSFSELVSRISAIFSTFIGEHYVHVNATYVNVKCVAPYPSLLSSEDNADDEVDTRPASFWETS
Method in brief: as §2

[9] = biological target: cAMP-dependent protein kinase catalytic subunit beta (Homo sapiens) (UniProt P22694); assay: Inhibition of biotinylated ligand binding to wild-type human full length PKAC-beta (M1 to F351 residues) expressed in bacterial expression system at 50 nM measured after 1 hr by kinomescan assay relative to control
[10] = biological target: SRSF protein kinase 3 (Homo sapiens) (UniProt Q9UPE1); assay: Inhibition of biotinylated ligand binding to wild-type human partial length SRPK3 (P41 to P567 residues) expressed in bacterial expression system at 50 nM measured after 1 hr by kinomescan assay relative to control
Method in brief: as §2

[11] = biological target: Rho-associated protein kinase 1 (Homo sapiens) (UniProt Q13464); assay: Inhibition of biotinylated ligand binding to wild-type human partial length ROCK1 (M1 to R415 residues) expressed in mammalian expression system at 50 nM measured after 1 hr by kinomescan assay relative to control
Method in brief: as §1

[12] = biological target: 1-phosphatidylinositol 3-phosphate 5-kinase (Homo sapiens) (UniProt Q9Y2I7); assay: Inhibition of biotinylated ligand binding to wild-type human partial length PIKFYVE (F1512 to C2098 residues) expressed in mammalian expression system at 50 nM measured after 1 hr by kinomescan assay relative to control
Sequence of 1-phosphatidylinositol 3-phosphate 5-kinase (Homo sapiens) (Q9Y2I7 whole entry, the tested form may be a part): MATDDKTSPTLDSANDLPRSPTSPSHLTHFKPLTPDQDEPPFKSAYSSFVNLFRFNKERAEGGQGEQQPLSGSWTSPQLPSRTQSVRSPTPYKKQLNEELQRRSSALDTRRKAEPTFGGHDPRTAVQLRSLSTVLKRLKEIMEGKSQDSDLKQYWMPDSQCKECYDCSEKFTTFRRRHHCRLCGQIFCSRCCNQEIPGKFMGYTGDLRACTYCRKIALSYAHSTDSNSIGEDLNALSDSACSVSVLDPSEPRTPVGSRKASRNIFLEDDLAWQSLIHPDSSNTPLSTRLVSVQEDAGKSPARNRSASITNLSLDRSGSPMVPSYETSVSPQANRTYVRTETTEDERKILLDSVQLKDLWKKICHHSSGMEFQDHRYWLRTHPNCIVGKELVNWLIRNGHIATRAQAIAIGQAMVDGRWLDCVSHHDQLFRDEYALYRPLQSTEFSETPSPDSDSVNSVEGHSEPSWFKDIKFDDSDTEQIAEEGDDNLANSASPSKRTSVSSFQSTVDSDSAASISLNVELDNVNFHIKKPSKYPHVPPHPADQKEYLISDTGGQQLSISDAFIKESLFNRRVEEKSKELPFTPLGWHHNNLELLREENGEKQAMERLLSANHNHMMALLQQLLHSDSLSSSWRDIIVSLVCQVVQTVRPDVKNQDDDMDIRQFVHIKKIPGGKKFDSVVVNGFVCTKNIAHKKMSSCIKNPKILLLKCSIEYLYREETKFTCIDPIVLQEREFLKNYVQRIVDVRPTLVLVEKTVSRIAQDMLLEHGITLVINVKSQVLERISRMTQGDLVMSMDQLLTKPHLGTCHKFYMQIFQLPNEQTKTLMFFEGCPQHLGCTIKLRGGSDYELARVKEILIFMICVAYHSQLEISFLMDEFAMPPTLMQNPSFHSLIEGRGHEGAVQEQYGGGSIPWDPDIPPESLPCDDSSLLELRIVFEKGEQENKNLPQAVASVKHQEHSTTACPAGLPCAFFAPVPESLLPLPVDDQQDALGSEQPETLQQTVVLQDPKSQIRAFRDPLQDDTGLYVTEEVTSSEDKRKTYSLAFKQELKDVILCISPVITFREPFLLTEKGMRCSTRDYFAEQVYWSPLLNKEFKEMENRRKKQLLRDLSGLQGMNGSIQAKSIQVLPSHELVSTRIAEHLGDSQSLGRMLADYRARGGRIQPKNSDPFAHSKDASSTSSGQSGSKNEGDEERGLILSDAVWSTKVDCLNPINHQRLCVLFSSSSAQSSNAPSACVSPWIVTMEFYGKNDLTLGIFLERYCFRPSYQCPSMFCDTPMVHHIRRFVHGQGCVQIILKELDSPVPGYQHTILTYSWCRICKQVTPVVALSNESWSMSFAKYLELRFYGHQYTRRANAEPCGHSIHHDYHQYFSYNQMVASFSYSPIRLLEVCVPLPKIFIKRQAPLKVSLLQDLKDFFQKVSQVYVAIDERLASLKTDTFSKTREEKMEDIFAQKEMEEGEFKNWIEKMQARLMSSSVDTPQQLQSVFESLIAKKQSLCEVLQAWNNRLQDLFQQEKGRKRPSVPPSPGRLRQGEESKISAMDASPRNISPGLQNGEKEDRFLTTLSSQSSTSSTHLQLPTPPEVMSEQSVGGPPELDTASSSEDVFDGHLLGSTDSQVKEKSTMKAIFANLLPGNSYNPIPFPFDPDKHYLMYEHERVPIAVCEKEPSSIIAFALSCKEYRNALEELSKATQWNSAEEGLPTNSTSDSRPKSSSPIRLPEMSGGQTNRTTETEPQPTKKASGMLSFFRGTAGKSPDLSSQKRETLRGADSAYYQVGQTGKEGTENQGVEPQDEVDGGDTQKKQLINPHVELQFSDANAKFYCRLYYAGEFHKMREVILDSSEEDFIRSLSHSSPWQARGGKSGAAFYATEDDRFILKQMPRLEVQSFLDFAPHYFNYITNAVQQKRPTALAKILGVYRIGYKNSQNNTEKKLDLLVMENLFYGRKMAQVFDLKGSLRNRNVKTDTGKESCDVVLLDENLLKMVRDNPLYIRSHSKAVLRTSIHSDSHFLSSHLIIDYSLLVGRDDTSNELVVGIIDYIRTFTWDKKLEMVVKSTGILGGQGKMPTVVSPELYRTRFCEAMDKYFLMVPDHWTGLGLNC

[13] = Selectivity ratio of EC50 for rat NRK cells to EC50 for human MV4-11 cells; type: toxicity; settings: NRK cells versus MV4-11 cells, read-out: Ratio EC50
[14] = biological target: Serine/threonine-protein kinase RIO2 (Homo sapiens) (UniProt Q9BVS4); assay: Inhibition of biotinylated ligand binding to wild-type human partial length RIOK2 (M1 to D313 residues) expressed in mammalian expression system at 50 nM measured after 1 hr by kinomescan assay relative to control
Method in brief: as §1

[15] = Selectivity ratio of EC50 for rat H9c2 cells to EC50 for human OCI-AML3 cells; type: toxicity; settings: H9c2 cells versus OCI-AML3 cells, read-out: Ratio EC50
[16] = biological target: Phosphatidylinositol 5-phosphate 4-kinase type-2 beta (Homo sapiens) (UniProt P78356); assay: Inhibition of biotinylated ligand binding to wild-type human full length PIP5K2B (M1 to T416 residues) expressed in bacterial expression system at 50 nM measured after 1 hr by kinomescan assay relative to control
Sequence of Phosphatidylinositol 5-phosphate 4-kinase type-2 beta (Homo sapiens) (P78356 whole entry, the tested form may be a part): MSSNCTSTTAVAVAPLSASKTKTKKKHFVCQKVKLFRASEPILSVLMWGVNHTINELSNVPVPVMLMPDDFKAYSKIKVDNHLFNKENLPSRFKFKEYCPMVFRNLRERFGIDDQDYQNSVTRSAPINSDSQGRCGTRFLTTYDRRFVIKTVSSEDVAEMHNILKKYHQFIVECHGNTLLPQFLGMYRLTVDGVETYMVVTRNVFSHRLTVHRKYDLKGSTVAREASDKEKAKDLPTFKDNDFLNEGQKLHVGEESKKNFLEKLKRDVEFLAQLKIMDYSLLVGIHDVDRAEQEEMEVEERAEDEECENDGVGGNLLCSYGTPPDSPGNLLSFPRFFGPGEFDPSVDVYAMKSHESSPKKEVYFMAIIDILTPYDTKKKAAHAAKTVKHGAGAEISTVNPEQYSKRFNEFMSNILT
Method in brief: as §2

[17] = biological target: Serine/threonine-protein kinase PLK4 (Homo sapiens) (UniProt O00444); assay: Inhibition of biotinylated ligand binding to wild-type human partial length PLK4 (M1 to S273 residues) expressed in mammalian expression system at 50 nM measured after 1 hr by kinomescan assay relative to control
Method in brief: as §1

[18] = biological target: Protein kinase C theta type (Homo sapiens) (UniProt Q04759); assay: Inhibition of biotinylated ligand binding to wild-type human partial length PRKCQ (L350 to S706 residues) expressed in bacterial expression system at 50 nM measured after 1 hr by kinomescan assay relative to control
Method in brief: as §2

[19] = biological target: High affinity nerve growth factor receptor (Homo sapiens) (UniProt P04629); assay: Inhibition of biotinylated ligand binding to wild-type human partial length TRKA (G475 to G790 residues) expressed in mammalian expression system at 50 nM measured after 1 hr by kinomescan assay relative to control
Method in brief: as §1

[20] = biological target: Serine/threonine-protein kinase RIO1 (Homo sapiens) (UniProt Q9BRS2); assay: Inhibition of biotinylated ligand binding to wild-type human full length RIOK1 (M1 to K568 residues) expressed in bacterial expression system at 50 nM measured after 1 hr by kinomescan assay relative to control
Method in brief: as §2

Compound: CN(C)[C@@H]1CC[C@@]2(C)[C@@H](CC[C@@H]3[C@@H]2CC[C@]2(C)C(c4cccc5cnccc45)=CC[C@@H]32)C1
- EC50 (NRK): 16.2 µM
- inhibition [1]: > 80%
- inhibition [2]: > 80%
- inhibition [3]: > 80%
- inhibition [4]: > 80%
- inhibition [5]: > 80%
- inhibition [6]: > 80%
- inhibition [7]: > 80%
- EC50 (H9c2): 12.5 to 25 µM
- inhibition [8]: > 80%
- inhibition [9]: > 80%
- inhibition [10]: > 80%
- inhibition [11]: > 80%
- inhibition [12]: > 80%
- selectivity ratio [13]: 3 to 4
- inhibition [14]: > 80%
- selectivity ratio [15]: 3 to 4
- inhibition [16]: > 80%
- inhibition [17]: > 80%
- inhibition [18]: > 80%
- inhibition [19]: > 80%
- inhibition [20]: > 80%

Source: ChEMBL document CHEMBL4619723, “New CDK8 inhibitors as potential anti-leukemic agents - Design, synthesis and biological evaluation” (Bioorg Med Chem, 2020)
